Source: ChEMBL document CHEMBL5705899 (Biochem J, 2014)
Activity calls are given as the source filed them. The calls are words filed in the database; no cut-off is given here.

How the values were obtained:
[1] = target: MAP kinase-interacting serine/threonine-protein kinase 2 (Homo sapiens) (UniProt Q9HBH9); test: Inhibition of recombinant human N-terminal GST/C-terminal His6-tagged MNK2alpha (2 to 465 residues) expressed in Escherichia coli assessed as remaining activity at 1 uM using eIF4E as substrate incubated for 30 mins in presence of [gamma-33P]ATP by filter binding method relative to control
Sequence of MAP kinase-interacting serine/threonine-protein kinase 2 (Homo sapiens) (Q9HBH9 whole entry, looked up, the tested form may be a part): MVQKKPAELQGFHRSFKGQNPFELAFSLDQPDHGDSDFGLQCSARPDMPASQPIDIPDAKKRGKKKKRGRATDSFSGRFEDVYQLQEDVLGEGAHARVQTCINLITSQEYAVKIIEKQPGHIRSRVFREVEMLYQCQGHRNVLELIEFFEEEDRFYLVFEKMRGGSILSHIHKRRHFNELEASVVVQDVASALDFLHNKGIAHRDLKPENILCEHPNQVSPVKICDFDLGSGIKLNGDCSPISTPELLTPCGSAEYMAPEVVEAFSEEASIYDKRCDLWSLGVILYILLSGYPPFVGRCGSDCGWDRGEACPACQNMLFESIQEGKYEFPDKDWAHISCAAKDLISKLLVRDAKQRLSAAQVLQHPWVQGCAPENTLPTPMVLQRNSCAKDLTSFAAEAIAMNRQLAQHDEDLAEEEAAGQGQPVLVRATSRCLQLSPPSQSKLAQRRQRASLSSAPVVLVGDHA

[2] = target: Serine/threonine-protein kinase Nek7 (Homo sapiens) (UniProt Q8TDX7); test: Inhibition of human NEK7 at 1 uM using casein as substrate in presence of 33P-ATP by ProQinase assay
Sequence of Serine/threonine-protein kinase Nek7 (Homo sapiens) (Q8TDX7 whole entry, looked up, the tested form may be a part): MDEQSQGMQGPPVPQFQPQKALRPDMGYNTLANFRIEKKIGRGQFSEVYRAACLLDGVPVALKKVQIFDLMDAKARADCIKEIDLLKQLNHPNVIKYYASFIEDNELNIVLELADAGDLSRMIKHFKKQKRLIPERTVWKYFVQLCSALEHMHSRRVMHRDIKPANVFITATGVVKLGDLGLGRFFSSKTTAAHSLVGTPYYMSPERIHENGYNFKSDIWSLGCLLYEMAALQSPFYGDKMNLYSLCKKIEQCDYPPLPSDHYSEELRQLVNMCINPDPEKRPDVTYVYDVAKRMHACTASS

[3] = target: Serine/threonine-protein kinase pim-2 (Homo sapiens) (UniProt Q9P1W9); test: Inhibition of recombinant human N-terminal GST-tagged PIM2 (2 to 334 residues) expressed in Escherichia coli assessed as remaining activity at 1 uM using RSRHSSYPAGT as substrate incubated for 30 mins in presence of [gamma-33P]ATP by filter binding method relative to control
[4] = target: Mitogen-activated protein kinase 13 (Homo sapiens) (UniProt O15264); test: Inhibition of recombinant human GST-tagged P38delta (1 to 365 residues) expressed in Escherichia coli assessed as remaining activity at 1 uM using MBP as substrate incubated for 30 mins in presence of [gamma-33P]ATP by filter binding method relative to control
Sequence of Mitogen-activated protein kinase 13 (Homo sapiens) (O15264 whole entry, the tested form may be a part, canonical isoform): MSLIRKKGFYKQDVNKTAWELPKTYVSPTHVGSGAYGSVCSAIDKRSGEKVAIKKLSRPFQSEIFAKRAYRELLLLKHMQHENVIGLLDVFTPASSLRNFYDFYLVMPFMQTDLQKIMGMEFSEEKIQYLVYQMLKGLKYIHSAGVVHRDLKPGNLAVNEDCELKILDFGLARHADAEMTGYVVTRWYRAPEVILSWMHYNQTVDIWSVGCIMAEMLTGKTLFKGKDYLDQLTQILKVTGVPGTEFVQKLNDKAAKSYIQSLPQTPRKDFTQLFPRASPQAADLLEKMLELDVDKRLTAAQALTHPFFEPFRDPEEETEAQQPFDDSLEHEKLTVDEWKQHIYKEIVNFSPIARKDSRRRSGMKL

[5] = target: Casein kinase I isoform gamma-2 (Homo sapiens) (UniProt P78368); test: Inhibition of human CK1gamma2 at 1 uM using casein as substrate in presence of 33P-ATP by ProQinase assay
[6] = target: Eukaryotic translation initiation factor 2-alpha kinase 3 (Homo sapiens) (UniProt Q9NZJ5); test: Inhibition of human EIF2AK3 at 1 uM using casein as substrate in presence of 33P-ATP by ProQinase assay
[7] = target: Serine/threonine-protein kinase 24 (Homo sapiens) (UniProt Q9Y6E0); test: Inhibition of recombinant human N-terminal GST-tagged MST3 (1 to 431 residues) expressed in baculovirus infected Sf21 cells assessed as remaining activity at 1 uM using MBP as substrate incubated for 30 mins in presence of [gamma-33P]ATP by filter binding method relative to control
[8] = target: Serine/threonine-protein kinase TAO3 (Homo sapiens) (UniProt Q9H2K8); test: Inhibition of human TAOK3 at 1 uM using 3xChocktide-PKC as substrate in presence of 33P-ATP by ProQinase assay
Sequence of Serine/threonine-protein kinase TAO3 (Homo sapiens) (Q9H2K8 whole entry): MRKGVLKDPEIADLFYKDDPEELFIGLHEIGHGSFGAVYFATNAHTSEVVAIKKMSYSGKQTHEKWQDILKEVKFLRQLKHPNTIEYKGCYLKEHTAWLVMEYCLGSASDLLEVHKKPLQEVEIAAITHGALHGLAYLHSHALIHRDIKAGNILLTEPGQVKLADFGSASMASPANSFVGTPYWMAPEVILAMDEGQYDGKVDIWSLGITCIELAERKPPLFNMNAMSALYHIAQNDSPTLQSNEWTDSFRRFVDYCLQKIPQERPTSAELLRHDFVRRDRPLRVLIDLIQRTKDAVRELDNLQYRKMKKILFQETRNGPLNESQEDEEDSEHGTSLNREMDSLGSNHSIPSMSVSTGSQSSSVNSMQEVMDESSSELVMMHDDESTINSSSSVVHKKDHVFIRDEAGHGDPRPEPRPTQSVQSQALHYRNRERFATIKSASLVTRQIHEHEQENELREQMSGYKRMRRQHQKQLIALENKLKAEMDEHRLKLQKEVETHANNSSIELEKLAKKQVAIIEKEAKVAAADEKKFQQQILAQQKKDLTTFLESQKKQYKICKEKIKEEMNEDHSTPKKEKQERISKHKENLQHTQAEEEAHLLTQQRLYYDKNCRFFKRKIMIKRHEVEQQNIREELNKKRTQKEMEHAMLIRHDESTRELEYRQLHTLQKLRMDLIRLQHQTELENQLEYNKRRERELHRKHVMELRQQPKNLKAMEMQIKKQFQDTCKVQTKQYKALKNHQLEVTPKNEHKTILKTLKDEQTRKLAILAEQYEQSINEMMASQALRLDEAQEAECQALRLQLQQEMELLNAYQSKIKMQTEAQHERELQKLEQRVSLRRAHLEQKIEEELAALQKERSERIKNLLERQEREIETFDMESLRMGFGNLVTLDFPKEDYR

[9] = target: Mitogen-activated protein kinase 3 (Homo sapiens) (UniProt P27361); test: Inhibition of human ERK1 at 1 uM using RBER-CHKtide as substrate in presence of 33P-ATP by ProQinase assay
Sequence of Mitogen-activated protein kinase 3 (Homo sapiens) (P27361 whole entry, the tested form may be a part): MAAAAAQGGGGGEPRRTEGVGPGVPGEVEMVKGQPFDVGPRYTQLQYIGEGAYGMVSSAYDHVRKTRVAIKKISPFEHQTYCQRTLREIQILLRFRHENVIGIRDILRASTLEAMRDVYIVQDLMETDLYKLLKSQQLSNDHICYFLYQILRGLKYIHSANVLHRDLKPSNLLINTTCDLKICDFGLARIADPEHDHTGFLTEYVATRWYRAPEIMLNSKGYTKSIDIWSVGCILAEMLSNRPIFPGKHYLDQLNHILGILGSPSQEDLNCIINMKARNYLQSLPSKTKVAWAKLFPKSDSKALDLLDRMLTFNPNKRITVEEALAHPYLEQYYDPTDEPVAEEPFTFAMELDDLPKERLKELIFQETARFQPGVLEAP

[10] = target: Casein kinase II subunit alpha' (Homo sapiens) (UniProt P19784); test: Inhibition of human CK2alpha2 at 1 uM using casein as substrate in presence of 33P-ATP by ProQinase assay
Sequence of Casein kinase II subunit alpha' (Homo sapiens) (P19784 whole entry, looked up, the tested form may be a part): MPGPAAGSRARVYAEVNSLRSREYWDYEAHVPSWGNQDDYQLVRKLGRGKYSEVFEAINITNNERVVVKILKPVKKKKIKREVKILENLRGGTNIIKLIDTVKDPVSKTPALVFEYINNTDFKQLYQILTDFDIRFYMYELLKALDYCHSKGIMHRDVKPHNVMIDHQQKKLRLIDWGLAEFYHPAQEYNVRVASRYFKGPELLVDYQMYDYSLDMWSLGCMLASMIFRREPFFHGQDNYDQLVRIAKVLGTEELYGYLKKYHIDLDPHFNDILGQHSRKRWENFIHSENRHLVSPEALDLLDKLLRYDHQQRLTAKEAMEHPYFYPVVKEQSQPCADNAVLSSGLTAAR

[11] = target: Serine/threonine-protein kinase 33 (Homo sapiens) (UniProt Q9BYT3); test: Inhibition of recombinant human N-terminal GST-tagged STK33 (1 to 514 residues) expressed in baculovirus infected Sf21 cells assessed as remaining activity at 1 uM using AALVRQMSVAFFFKKKKK as substrate incubated for 30 mins in presence of [gamma-33P]ATP by filter binding method relative to control
Sequence of Serine/threonine-protein kinase 33 (Homo sapiens) (Q9BYT3 whole entry, looked up, the tested form may be a part): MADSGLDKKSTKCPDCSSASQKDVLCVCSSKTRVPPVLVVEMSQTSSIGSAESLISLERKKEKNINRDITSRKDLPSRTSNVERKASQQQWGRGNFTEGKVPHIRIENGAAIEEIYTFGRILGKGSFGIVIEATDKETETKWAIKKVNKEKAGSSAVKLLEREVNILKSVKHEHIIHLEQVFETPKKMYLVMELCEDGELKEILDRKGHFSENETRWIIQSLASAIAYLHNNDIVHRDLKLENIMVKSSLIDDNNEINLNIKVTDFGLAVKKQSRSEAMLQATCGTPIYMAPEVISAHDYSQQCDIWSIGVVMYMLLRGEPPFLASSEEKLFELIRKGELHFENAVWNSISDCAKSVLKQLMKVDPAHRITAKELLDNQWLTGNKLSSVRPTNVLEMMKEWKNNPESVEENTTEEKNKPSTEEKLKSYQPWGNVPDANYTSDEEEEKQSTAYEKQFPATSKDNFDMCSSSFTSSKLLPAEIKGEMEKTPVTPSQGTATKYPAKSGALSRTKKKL

[12] = target: CDK7/Cyclin H/MNAT1 (Homo sapiens) (UniProt P51946+P50613+P51948); test: Inhibition of human CDK7/CyclinH/MAT1 at 1 uM using RBER-CHKtide as substrate in presence of 33P-ATP by ProQinase assay; format: protein-complex assay
[13] = target: G protein-coupled receptor kinase 5 (Homo sapiens) (UniProt P34947); test: Inhibition of human GRK5 at 1 uM using casein as substrate in presence of 33P-ATP by ProQinase assay
[14] = target: Receptor tyrosine-protein kinase erbB-4 (Homo sapiens) (UniProt Q15303); test: (§1) Inhibition of recombinant human N-terminal His6-tagged HER4 (706 to 991 residues) expressed in baculovirus infected Sf21 cells assessed as remaining activity at 1 uM using Poly (Glu,Tyr) as substrate incubated for 30 mins in presence of [gamma-33P]ATP by filter binding method relative to control
[15] = target: Phosphatidylinositol 4,5-bisphosphate 3-kinase catalytic subunit delta isoform (Homo sapiens, UniProt O00329); test: Inhibition of PI3Kdelta (unknown origin) using PtdIns(4,5)P2 as substrate preincubated for 20 mins followed by substrate addition and measured after 80 mins by Kinase-Glo assay
Sequence of Phosphatidylinositol 4,5-bisphosphate 3-kinase catalytic subunit delta isoform (O00329 whole entry, canonical isoform): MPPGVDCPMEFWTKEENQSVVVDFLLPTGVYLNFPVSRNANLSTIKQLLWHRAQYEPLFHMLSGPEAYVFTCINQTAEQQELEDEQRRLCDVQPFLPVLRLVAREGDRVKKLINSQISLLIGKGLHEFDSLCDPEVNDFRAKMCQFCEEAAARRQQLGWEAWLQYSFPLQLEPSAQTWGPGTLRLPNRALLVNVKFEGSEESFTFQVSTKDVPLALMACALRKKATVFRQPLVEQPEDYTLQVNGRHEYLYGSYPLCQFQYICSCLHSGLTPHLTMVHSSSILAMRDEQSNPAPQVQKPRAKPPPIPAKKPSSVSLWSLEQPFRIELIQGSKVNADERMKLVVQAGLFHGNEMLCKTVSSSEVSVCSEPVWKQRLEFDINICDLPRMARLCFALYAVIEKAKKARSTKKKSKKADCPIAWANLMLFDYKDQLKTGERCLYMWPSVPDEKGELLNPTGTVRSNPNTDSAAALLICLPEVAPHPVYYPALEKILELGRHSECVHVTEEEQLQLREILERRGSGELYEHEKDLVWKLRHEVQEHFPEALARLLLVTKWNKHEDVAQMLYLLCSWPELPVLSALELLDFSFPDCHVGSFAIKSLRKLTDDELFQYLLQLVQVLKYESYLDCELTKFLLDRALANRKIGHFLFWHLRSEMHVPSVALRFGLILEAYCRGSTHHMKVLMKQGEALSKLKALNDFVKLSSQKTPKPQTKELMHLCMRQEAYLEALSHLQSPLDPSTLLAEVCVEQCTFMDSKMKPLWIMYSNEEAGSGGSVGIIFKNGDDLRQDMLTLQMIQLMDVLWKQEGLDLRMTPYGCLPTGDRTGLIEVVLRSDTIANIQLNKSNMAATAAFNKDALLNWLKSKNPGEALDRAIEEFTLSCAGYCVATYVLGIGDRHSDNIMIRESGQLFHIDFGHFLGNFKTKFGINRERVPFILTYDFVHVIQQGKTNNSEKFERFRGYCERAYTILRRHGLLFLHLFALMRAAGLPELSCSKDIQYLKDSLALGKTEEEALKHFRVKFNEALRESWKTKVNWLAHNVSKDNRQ

[16] = target: Eukaryotic translation initiation factor 2-alpha kinase 1 (Homo sapiens) (UniProt Q9BQI3); test: Inhibition of human HRI at 1 uM using casein as substrate in presence of 33P-ATP by ProQinase assay
[17] = target: Serine/threonine-protein kinase Nek9 (Homo sapiens) (UniProt Q8TD19); test: Inhibition of human NEK9 at 1 uM using RBER-GSK3 as substrate in presence of 33P-ATP by ProQinase assay
TAK1/TAB1 (Homo sapiens) = TAK1/TAB1 (Homo sapiens) (UniProt Q15750+O43318); test: Inhibition of human MAP3K7/MAP3K7IP1 at 1 uM using RB-S6P as substrate in presence of 33P-ATP by ProQinase assay; format: protein-complex assay
[18] = target: Mitogen-activated protein kinase 12 (Homo sapiens) (UniProt P53778); test: Inhibition of recombinant human N-terminal GST-tagged P38gamma (1 to 367 residues) expressed in Escherichia coli assessed as remaining activity at 1 uM using MBP as substrate incubated for 30 mins in presence of [gamma-33P]ATP by filter binding method relative to control
[19] = target: Phosphatidylinositol 4-phosphate 5-kinase type-1 gamma (Homo sapiens, UniProt O60331); test: Inhibition of PIP5K1C (unknown origin) using D-myo-PIP as substrate incubated for 45 mins by ADP-Glo assay
Sequence of Phosphatidylinositol 4-phosphate 5-kinase type-1 gamma (O60331 whole entry): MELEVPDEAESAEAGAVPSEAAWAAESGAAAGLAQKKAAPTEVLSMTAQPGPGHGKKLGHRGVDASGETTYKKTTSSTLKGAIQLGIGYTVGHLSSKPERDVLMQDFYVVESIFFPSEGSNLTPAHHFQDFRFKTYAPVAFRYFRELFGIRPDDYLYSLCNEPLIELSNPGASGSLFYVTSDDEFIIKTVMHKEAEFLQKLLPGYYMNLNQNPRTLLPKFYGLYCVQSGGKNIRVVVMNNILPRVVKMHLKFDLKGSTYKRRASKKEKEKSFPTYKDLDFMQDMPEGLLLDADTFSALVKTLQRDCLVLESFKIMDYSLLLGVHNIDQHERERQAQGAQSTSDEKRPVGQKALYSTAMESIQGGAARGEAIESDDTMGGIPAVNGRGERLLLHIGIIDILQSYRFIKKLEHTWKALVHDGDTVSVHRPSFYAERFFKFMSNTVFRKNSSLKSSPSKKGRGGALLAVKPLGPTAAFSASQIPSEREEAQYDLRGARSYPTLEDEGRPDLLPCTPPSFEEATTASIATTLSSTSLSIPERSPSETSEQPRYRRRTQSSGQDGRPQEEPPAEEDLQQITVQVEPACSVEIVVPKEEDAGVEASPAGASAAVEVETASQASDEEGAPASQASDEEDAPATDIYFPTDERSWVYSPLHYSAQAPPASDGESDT
How it was run: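 Substrates were 14 μM PtdIns 4-phosphate and 20 μM ATP, with inhibitor at varying concentrations. Reactions ran 45 min at ambient temperature, then luminescence detection was done as for the PI4K assays.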

[20] = target: Mitogen-activated protein kinase 3 (Homo sapiens) (UniProt P27361); test: Inhibition of recombinant human N-terminal GST-tagged ERK1 (2 to 379 residues) expressed in Escherichia coli assessed as remaining activity at 1 uM using MBP as substrate incubated for 30 mins in presence of [gamma-33P]ATP by filter binding method relative to control
[21] = target: MAP/microtubule affinity-regulating kinase 4 (Homo sapiens) (UniProt Q96L34); test: as §1, with “MARK4 (2” for “HER4 (706”, “752” for “991”, “KKKVSRSGLYRSPSMPENLNRPR” for “Poly (Glu,Tyr)”
[22] = target: Mitogen-activated protein kinase kinase kinase 20 (Homo sapiens) (UniProt Q9NYL2); test: Inhibition of human ZAK at 1 uM using MBP as substrate in presence of 33P-ATP by ProQinase assay
[23] = target: Casein kinase I isoform gamma-3 (Homo sapiens) (UniProt Q9Y6M4); test: Inhibition of human CK1gamma3 at 1 uM using casein as substrate in presence of 33P-ATP by ProQinase assay

CC(C)(O)CNc1ncc(-c2ccnc(Nc3ccnc(Cl)c3)n2)c(CC2CC2)n1
Activity [1]: 100%
inhibition [2]: inactive
Activity [3]: 113%
Activity [4]: 111%
inhibition [5]: inactive
inhibition [6]: inactive
Activity [7]: 118%
inhibition [8]: inactive
inhibition [9]: inactive
inhibition [10]: inactive
Activity [11]: 124%
inhibition [12]: inactive
inhibition [13]: inactive
Activity [14]: 101%
IC50 [15]: 1.9 µM
inhibition [16]: inactive
inhibition [17]: inactive
inhibition (TAK1/TAB1 (Homo sapiens)): inactive
Activity [18]: 133%
IC50 [19]: 0.382 µM
Activity [20]: 108%
Activity [21]: 115%
inhibition [22]: inactive
inhibition [23]: inactive
